Among the data in ChEMBL document CHEMBL5104184, “Chemical Toolkit for PARK7: Potent, Selective, and High-Throughput” (J Med Chem, 2022) are inhibition and Activity values, retold here.

For test [1], the target named is Ubiquitin carboxyl-terminal hydrolase isozyme L1 (Homo sapiens) (UniProt P09936). The test is described as follows: Inhibition of UCHL1 in human HEK293T cells assessed as reduction in Rho-Ub-PA-labelled UCHL1 band intensity at 5 uM incubated for 1 hr followed by incubation with Rho-Ub-PA for 30 mins by fluorescence scanning based analysis. Format: cell-based. To be noted: time 90.0 min.

Test [2] has the same target. The test is described as follows: Inhibition of UCHL1 (unknown origin) using SRK59 as fluorescent probe at 2 uM preincubated for 1 hr followed by SRK59 addition for 30 mins by Gel-based competition assay. As to conditions: time 90.0 min. The essentials:
(§1)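 Recombinant PARK7 and UCHL1 (1 μM each, mixed) or PARK7 alone, in 50 mM Tris-HCl, 150 mM NaCl, 2 mM TCEP, pH 7.5. Treated with compound at 2 μM or a serial dilution for 1 h at 37 °C. Then 8RK59 probe (2 μM final) added for 30 min at 37 °C. Run on SDS-PAGE; remaining labelling read by fluorescence scan.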

The target of test [3] is T1, Parkinson disease protein 7 (Homo sapiens) (UniProt Q99497).
T1 sequence (whole entry): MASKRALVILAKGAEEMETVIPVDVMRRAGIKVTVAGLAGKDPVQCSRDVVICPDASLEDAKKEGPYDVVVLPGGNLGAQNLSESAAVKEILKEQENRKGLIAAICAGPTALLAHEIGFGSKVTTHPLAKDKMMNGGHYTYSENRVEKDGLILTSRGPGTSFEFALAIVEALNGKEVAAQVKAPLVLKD
In words: Binding affinity to N-terminal GST-tagged human recombinant PARK7 expressed in Escherichia coli BL21(DE3)Rosetta2 cells at 2 uM measured after 1 hr by coomassie staining based analysis. The essentials: (§2)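 Purified recombinant PARK7 (GST-tagged in E. coli BL21(DE3) Rosetta2, tag removed by 3C protease, then gel filtration), 1 μM final. Incubated with probe at 0, 0.1, 0.5, 1, 2, 5 or 10 μM for 1 h at 37 °C in 50 mM Tris-HCl, 150 mM NaCl, 2 mM TCEP, pH 7.5. Stopped with LDS sample buffer, run on SDS-PAGE, read by fluorescence scan, then Coomassie stain.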

Test [4] concerns the target T1, Parkinson disease protein 7 (Homo sapiens). In words: Binding affinity to PARK7 in human HEK293T cells at 1 uM incubated for 1 hr by fluorescence scanning based analysis. Type of test: cell-based.
Test [5] has the same target. In words: Binding affinity to PARK7 in human HEK293T cells at 0.5 uM incubated for 1 hr by fluorescence scanning based analysis. Type of test: cell-based.
The target is the same in test [6]. In words: Binding affinity to N-terminal GST-tagged human recombinant PARK7 expressed in Escherichia coli BL21(DE3)Rosetta2 cells at 1 uM measured after 1 hr by coomassie staining based analysis. In outline:
as §2

Test [7] has the same target. The test is described as follows: Binding affinity to N-terminal GST-tagged human recombinant PARK7 expressed in Escherichia coli BL21(DE3)Rosetta2 cells at 1 uM measured after 1 hr by fluorescence scanning analysis. In outline: as §2
For test [8] the target is unchanged. The test is described as follows: Binding affinity to PARK7 in human HEK293T cells at 0.5 to 1 uM incubated for 1 hr by western blot analysis. Format: cell-based. As to conditions: dose 0.5-1 µM. In general terms: A western blot detects proteins with antibodies after separation by electrophoresis.
For test [9] the target is unchanged. The test is described as follows: Binding affinity to PARK7 in UCHL1 knockdown human HEK293T cells at 1 uM incubated for 1 hr by fluorescence scanning based analysis. Format: cell-based. In outline:
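HEK293T cells were siRNA-transfected with Dharmafect 1 and cultured 3 days, then lysed in Triton X-100/TCEP Tris buffer (pH 7.5) with protease inhibitors. Lysate labelled with probe at 1 μM final for 1 h at 37 °C. Read by SDS-PAGE Cy5 fluorescence scan (635/655 nm), then immunoblot for UCHL1/PARK7 with actin as loading control.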

Test [10] shares this target. In words: Binding affinity to N-terminal GST-tagged human recombinant PARK7 expressed in Escherichia coli BL21(DE3)Rosetta2 cells at 2 uM measured after 1 hr by fluorescence scanning analysis. The essentials:
as §2

Test [11] shares this target. The test is described as follows: Inhibition of N-terminal GST-tagged human recombinant PARK7 expressed in Escherichia coli BL21(DE3)Rosetta2 cells using SRK59 as fluorescent probe at 2 uM preincubated for 1 hr followed by SRK59 addition for 30 mins by Gel-based competition assay. As to conditions: time 90.0 min. In outline: as §1
Test [12] concerns the target Ubiquitin carboxyl-terminal hydrolase isozyme L1 (Homo sapiens) (UniProt P09936). The test is described as follows: Inhibition of UCHL1 (unknown origin) using SRK59 as fluorescent probe at 20 uM preincubated for 1 hr followed by SRK59 addition for 30 mins by Gel-based competition assay. As to conditions: time 90.0 min. In outline: as §1
For test [13], the target named is T1, Parkinson disease protein 7 (Homo sapiens). In words: Inhibition of N-terminal GST-tagged human recombinant PARK7 expressed in Escherichia coli BL21(DE3)Rosetta2 cells using SRK59 as fluorescent probe at 1 to 2 uM preincubated for 1 hr followed by SRK59 addition for 30 mins by Gel-based competition assay. As to conditions: dose 1-2 µM, time 90.0 min. In outline: as §1

Test [14] shares this target. In words: Inhibition of PARK7 in human HEK293T cells assessed as reduction in JQ-92 labelled PARK7 band intensity incubated for 1 hr followed by incubation with JQ-92 for 30 mins by fluorescence scanning based analysis. Type of test: cell-based. As to conditions: dose 0.1-20 µM, time 90.0 min, DDE = dose-dependent effect.
For test [15] the target is unchanged. In words: Inhibition of N-terminal GST-tagged human recombinant PARK7 expressed in Escherichia coli BL21(DE3)Rosetta2 cells using SRK59 as fluorescent probe at 0.5 uM preincubated for 1 hr followed by SRK59 addition for 30 mins by Gel-based competition assay. To be noted: time 90.0 min. In outline:
as §1

Test [16] shares this target. In words: Binding affinity to N-terminal GST-tagged human recombinant PARK7 expressed in Escherichia coli BL21(DE3)Rosetta2 cells at 5 uM measured after 1 hr by fluorescence scanning analysis. The essentials: as §2
The target is the same in test [17]. The test is described as follows: Binding affinity to N-terminal GST-tagged human recombinant PARK7 expressed in Escherichia coli BL21(DE3)Rosetta2 cells at 5 uM measured after 1 hr by coomassie staining based analysis. In outline: as §2
Test [18] has the same target. In words: Inhibition of PARK7 in human HEK293T cells assessed as reduction in JQ-92 labelled PARK7 band intensity at 0.1 to 50 uM incubated for 1 hr followed by incubation with JQ-92 for 30 mins by fluorescence scanning based analysis. Type of test: cell-based. As to conditions: dose 0.1-50 µM, time 90.0 min.
Test [19] has the same target. In words: Inhibition of N-terminal GST-tagged human recombinant PARK7 expressed in Escherichia coli BL21(DE3)Rosetta2 cells using DiFMUAc as substrate at 12.5 to 100 uM preincubated with enzyme for 1 hr followed by substrate addition and measured for 1 hr by DiFMUAc assay based fluorescence analysis. As to conditions: dose 12.5-100 µM, time 2.0 hrs. In outline:
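PARK7 GST fusion was expressed in E. coli BL21(DE3) Rosetta2, purified on glutathione beads, cut with 3C protease and polished by SEC. Enzyme at 0.1 μM final in PBS was preincubated with compound at 100, 37.5 or 12.5 μM final. DiFMUAc was then added at 300 μM final, and fluorescence (ex/em 350/450 nm) was monitored for 1 h. Run in triplicate.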

For test [20] the target is unchanged. The test is described as follows: Inhibition of PARK7 in human HEK293T cells assessed as reduction in JQ-92 labelled PARK7 band intensity at 1 uM incubated for 1 hr followed by incubation with JQ-92 for 30 mins by fluorescence scanning based analysis. Type of test: cell-based. As to conditions: time 90.0 min.

Each structure is given as a SMILES string. Active and inactive are the calls of the source. The calls are words filed in the database; no cut-off is given here.

Sequence of Ubiquitin carboxyl-terminal hydrolase isozyme L1 (Homo sapiens) (P09936 whole entry, looked up): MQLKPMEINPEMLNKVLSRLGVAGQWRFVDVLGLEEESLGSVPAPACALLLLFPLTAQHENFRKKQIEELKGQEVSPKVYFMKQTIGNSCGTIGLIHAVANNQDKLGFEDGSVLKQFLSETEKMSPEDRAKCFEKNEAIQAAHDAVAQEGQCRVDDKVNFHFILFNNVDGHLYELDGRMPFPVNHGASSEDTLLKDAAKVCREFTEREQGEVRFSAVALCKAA

As a reminder, the inhibition is the relative decrease from the control value, in per cent. In the case of `N#CN1CC[C@H](C(=O)Nc2nc3c(s2)CN(C(=O)CN=[N+]=[N-])CC3)C1`, the inhibition result in test [1] and in test [2] was “Active” each time.
As to `CC[N+]1=C(/C=C/C=C/C=C2/N(CCCCCC(=O)NCCCc3cn(CC(=O)N4CCc5nc(NC(=O)[C@@H]6CCN(C#N)C6)sc5C4)nn3)c3ccc(S(=O)(=O)O)cc3C2(C)C)C(C)(C)c2cc(S(=O)(=O)[O-])ccc21`, the result in test [3], in test [4], in test [5], in test [6], in test [7] and in [8] was Active. In addition, the result in [9] and in [10] was Active.
In test [2], `CN1C(=O)CC(C(=O)N2CCc3nc(NC(=O)[C@H]4CCN(C#N)C4)sc3C2)[C@@H]1c1cccnc1` (stereo partly drawn) gave an inhibition of 100%. The inhibition result in test [11] was “Active”.
In test [2], `N#CN1CC[C@H](C(=O)Nc2nc3c(s2)CN(C(=O)Cc2ccncc2)CC3)C1` displayed an inhibition of 100%. Besides, the inhibition result in [11] is “Active”.
Regarding `N#CN1CC[C@@H](C(=O)Nc2nc3c(s2)CN(C(=O)CN=[N+]=[N-])CC3)C1`, the inhibition entry in test [12] and in [15] was “Active” in each case. Besides, the inhibition in [13] was 100%; in [14], “Dde”; in [11], 100%.
As to `N#CN1CC[C@H](C(=O)Nc2ncc(N3CCOCC3)s2)C1`, the inhibition entry in [1] is “Active”.
In the case of `CC1=CC(C)=[N+]2C1=C(CCCCc1cn(CC(=O)N3CCc4nc(NC(=O)[C@@H]5CCN(C#N)C5)sc4C3)nn1)c1c(C)cc(C)n1[B-]2(F)F`, the result in test [16] and in test [17] was Active.
As to `O=C(O)c1csc(C(=O)CCl)c1`, the inhibition entry in test [18] and in test [19] was “Active” throughout.
As for `N#CN1CC[C@@H](C(=O)Nc2nc3c(s2)CN(C(=O)Cn2cc(CCCNC(=O)c4ccc(-c5c6ccc(=N)cc-6oc6cc(N)ccc56)c(C(=O)O)c4)nn2)CC3)C1`, the outcome in test [6] and in test [7] was Active.
Consider `O=c1ccc(NS(=O)(=O)c2cccc(S(=O)(=O)F)c2)c[nH]1`, for which the inhibition in test [20] was 100%. Also, the inhibition result in test [18] and in [19] was “Active” in each case.
For the molecule `N#CN1CC[C@H](C(=O)Nc2nc3c(s2)CN(C(=O)CCCCBr)CC3)C1`, the inhibition in test [2] was 100%. In test [11], the inhibition result is “Active”.
As for `CCC(C)c1ccc(NC(=O)CCl)cc1` (stereo not drawn), the inhibition result in test [18] and in test [19] was “Active” in each case.
